From publication PMC5061631 (Cell metabolism, 2016)

Assays:
site IQ = conditions: ref Orr et al., 2013; cited from earlier work
[1] = test system: site IQ of mitochondrial respiratory complex I; format: biochemical, rat; conditions: for IC50: read-out: IC50 against superoxide-H2O2 production from site IQ, isolated rat skeletal muscle mitochondria
Summary of the method: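 Freshly isolated rat skeletal muscle mitochondria, in the high-throughput screen run in 1,536-well format with library compounds at 10 µM. H2O2 was detected by Amplex UltraRed, which horseradish peroxidase oxidises to fluorescent resorufin. Data were normalised to the plate median signal, and rotenone was included on every plate as the positive site IQ inhibitor.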

intestinal stem cells = test: In vivo stem cell proliferation assays in Drosophila intestine; set-up: species or system Drosophila melanogaster; conditions: dietary, 800 nM; 50 µM tunicamycin
Summary of the method: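 Tunicamycin model: w;esgGal4,UAS-GFP virgins were crossed to Oregon Red males. Six-day-old offspring were starved 4 hr, fed 24 hr on 5% sucrose with 0.8% DMSO plus test compound, starved 1 hr, then given the same food with 50 µM tunicamycin for 24 hr. Adult female intestines were fixed and immunostained for phospho-histone H3, and positive cells were counted manually.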

H9c2 rat cardiomyoblasts = test: ER stress protection assay: caspase 3/7 activation by tunicamycin; format: cell-based; conditions: H9c2 cells, 0.5 µg/ml tunicamycin, 24 hr
Summary of the method: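 H9c2 cardiomyoblasts were seeded at 8,000 cells/well and grown 24 hr in DMEM with 10% FBS. Test compound or 1% DMSO vehicle was added, then 0.5 µg/ml tunicamycin 15 min later. After a further 24 hr, caspase 3/7 activity was read by luminescence. Background from cells without tunicamycin was subtracted, and values were normalised to vehicle-treated tunicamycin-exposed cells.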

perfused mouse heart = test: Langendorff-perfused heart model of ischemia-reperfusion injury; conditions: 1.6 µM for 5 min at reperfusion
Summary of the method: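 Mouse hearts were excised under tribromoethanol anaesthesia and perfused retrogradely at 4 ml/min in modified Krebs-Henseleit buffer with glucose, palmitate/BSA, lactate and pyruvate. After 20 min equilibration, hearts had 25 min global no-flow ischaemia and 60 min reperfusion. Test compound (1.6 µM) or 0.05% DMSO was infused for 5 min at reperfusion onset. Rate × developed pressure was normalised to pre-ischaemic baseline, infarct area was measured by TTC in 4–6 slices, and n = 6 per group.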

Row | SMILES | concentrations with off-target effects (site IQ) [µM] | inhibition of the fluorescent signal (positive inhibitor of site IQ) ([1]; plate control in screen) [%] | IC50 [1] [nM] | suppression of tunicamycin-induced increase in mitotic marker phospho-histone H3 (intestinal stem cells) | caspase 3/7 activation by tunicamycin (H9c2 rat cardiomyoblasts) | post-ischemic recovery of cardiac function (rate × pressure product) (perfused mouse heart; 25 min ischemia) | infarct size (perfused mouse heart; TTC staining)
1 | O=[N+]([O-])c1ccc(Oc2ccc(S(=O)(=O)NC3CCCCC3)cc2)cc1 [CN-POBS, N-cyclohexyl-4-(4-nitrophenoxy) benzenesulfonamide] | > 10 | – | – | – | – | – | –
2 | C=C(C)[C@H]1Cc2c(ccc3c2O[C@@H]2COc4cc(OC)c(OC)cc4[C@@H]2C3=O)O1 [Rotenone, reference compound] | – | > 85 | – | – | – | – | –
3 | CC(=O)Nc1cccc(NC(=O)C(=O)NCCc2sc(-c3ccc(C)cc3)nc2C)c1 [S1QEL1.1] | – | – | 70 | up to 45% | strongly attenuated caspase activation | significantly improved | small but significant decrease
4 | CCCCC1CCC(C(=O)NCCS(=O)(=O)N2CCN(c3cccc(Cl)c3)CC2)CC1 (stereo not shown) [S1QEL2.2] | – | – | 1500 | up to 45% | also did so at higher concentrations | – | –
